Laboratory results taken from ChEMBL document CHEMBL1151946, “Doxazosin-related alpha1-adrenoceptor antagonists with prostate antitumor activity” (J Med Chem, 2009).
Active and inactive are the calls of the source. No cut-off for these calls is given here.

Tests used:
PC-3 [1] = assay: Cytotoxicity against human PC3 cells after 72 hrs by CellTitter-Glo luminescent cell viability assay; format: functional, cell-based; settings: PC-3, 72 h
[2] = biological target: T1, Alpha-1D adrenergic receptor (Homo sapiens, UniProt P25100); assay: Displacement of [3H]prazosin from human Alpha-1D adrenoceptor expressed in CHO cells; format: cell-based
T1 sequence (P25100 whole entry): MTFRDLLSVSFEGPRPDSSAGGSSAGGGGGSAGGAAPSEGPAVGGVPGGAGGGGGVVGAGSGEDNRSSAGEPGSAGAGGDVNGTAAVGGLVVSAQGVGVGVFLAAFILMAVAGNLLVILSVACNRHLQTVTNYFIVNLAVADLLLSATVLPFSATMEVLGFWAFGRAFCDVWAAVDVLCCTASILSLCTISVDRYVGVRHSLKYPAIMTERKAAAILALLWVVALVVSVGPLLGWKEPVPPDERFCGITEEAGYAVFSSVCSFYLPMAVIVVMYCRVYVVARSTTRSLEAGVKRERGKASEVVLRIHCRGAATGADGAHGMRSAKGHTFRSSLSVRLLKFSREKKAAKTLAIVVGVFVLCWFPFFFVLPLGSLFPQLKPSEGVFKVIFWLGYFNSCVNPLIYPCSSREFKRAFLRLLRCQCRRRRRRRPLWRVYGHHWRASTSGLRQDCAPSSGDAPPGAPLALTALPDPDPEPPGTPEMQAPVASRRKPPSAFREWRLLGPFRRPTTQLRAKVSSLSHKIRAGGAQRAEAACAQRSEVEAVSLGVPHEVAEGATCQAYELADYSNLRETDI
Outline: (§1)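 Radioligand competition binding used [3H]prazosin on membranes of CHO cells expressing human α1a, α1b or α1d adrenoceptor. IC50 values were converted to pKi by the Cheng-Prusoff equation. Data come from two to three experiments run in triplicate, agreeing within ±20%.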

[3] = biological target: T2, Alpha-1B adrenergic receptor (Homo sapiens, UniProt P35368); assay: Displacement of [3H]prazosin from human Alpha-1B adrenoceptor expressed in CHO cells; format: cell-based; outline: as §1
T2 sequence (P35368 whole entry): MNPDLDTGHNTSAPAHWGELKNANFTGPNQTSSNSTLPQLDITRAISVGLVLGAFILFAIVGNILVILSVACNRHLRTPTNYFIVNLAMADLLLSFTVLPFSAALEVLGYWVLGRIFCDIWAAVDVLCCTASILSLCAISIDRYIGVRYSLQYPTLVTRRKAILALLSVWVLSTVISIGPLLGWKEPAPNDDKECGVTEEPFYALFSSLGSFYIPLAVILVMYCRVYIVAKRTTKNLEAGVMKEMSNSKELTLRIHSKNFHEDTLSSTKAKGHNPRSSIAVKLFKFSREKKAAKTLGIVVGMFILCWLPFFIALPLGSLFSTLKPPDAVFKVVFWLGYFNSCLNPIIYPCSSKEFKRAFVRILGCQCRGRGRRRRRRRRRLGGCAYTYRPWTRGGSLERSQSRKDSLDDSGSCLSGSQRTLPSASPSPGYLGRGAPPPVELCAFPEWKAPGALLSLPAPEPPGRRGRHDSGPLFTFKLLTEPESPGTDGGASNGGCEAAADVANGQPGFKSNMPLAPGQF

[4] = biological target: T3, Alpha-1A adrenergic receptor (Homo sapiens, UniProt P35348); assay: Displacement of [3H]prazosin from human alpha1A adrenoceptor expressed in CHO cells; format: cell-based; outline: as §1
T3 sequence (P35348 whole entry): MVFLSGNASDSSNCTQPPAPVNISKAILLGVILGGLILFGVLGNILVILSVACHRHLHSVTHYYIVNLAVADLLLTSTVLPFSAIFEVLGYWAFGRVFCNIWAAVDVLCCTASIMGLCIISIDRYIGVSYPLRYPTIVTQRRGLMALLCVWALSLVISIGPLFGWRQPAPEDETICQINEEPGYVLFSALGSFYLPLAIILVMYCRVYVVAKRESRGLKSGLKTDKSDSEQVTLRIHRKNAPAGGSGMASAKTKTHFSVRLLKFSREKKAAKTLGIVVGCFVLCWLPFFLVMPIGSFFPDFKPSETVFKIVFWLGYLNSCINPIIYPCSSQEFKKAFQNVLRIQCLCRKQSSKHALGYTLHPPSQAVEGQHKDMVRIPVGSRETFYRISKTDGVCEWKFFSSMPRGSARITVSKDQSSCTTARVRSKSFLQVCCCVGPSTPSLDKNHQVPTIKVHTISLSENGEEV

[5] = biological target: T4, Alpha-1A adrenergic receptor (Rattus norvegicus, UniProt P43140); assay: Antagonist activity at rat alpha1A adrenoceptor assessed as inhibition if norepinephrine-induced contraction of vas deference; format: functional; settings: read-out: pA2 (converted)
T4 sequence (P43140 whole entry): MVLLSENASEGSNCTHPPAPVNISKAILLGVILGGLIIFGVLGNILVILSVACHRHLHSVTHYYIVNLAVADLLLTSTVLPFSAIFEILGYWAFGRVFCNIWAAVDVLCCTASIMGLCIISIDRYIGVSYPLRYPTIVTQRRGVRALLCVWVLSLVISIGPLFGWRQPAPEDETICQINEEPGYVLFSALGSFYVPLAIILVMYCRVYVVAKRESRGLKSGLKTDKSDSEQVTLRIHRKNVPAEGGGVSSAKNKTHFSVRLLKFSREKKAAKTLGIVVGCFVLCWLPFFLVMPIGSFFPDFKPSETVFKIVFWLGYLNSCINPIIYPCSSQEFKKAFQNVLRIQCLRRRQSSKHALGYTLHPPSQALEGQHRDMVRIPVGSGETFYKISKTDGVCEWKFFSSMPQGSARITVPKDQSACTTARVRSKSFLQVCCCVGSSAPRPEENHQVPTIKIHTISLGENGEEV
Outline: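 Isolated rat tissue contraction assay. The α1A response used vas deferens with (-)-noradrenaline as agonist, α1D used thoracic aorta with (-)-noradrenaline, and α1B used spleen with (-)-phenylephrine. pA2 values are means ± SEM over three antagonist concentrations, each tested at least four times. Where the Schild slope differed from unity, pKB was calculated by van Rossum at the lowest antagonist concentration giving log(CR−1) ≥0.5.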

PC-3 [6] = assay: Induction of apoptosis in human PC3 cells assessed as caspase 3/7 activation after 24 hrs by Caspase-Glo 3/7 assay; format: functional, cell-based; settings: PC-3, 24 h
DU-145 [7] = assay: Induction of apoptosis in human DU145 cells assessed as caspase 3/7 activation after 24 hrs Caspase-Glo 3/7 assay; format: functional, cell-based; settings: Homo sapiens, DU-145, 24 h
PC-3 [8] = assay: Induction of apoptosis in human PC3 cells xenografted in NU/NU mouse assessed as DNA fragmentation at 0.3 to 3 mg/kg by agarose gel electrophoresis; format: functional, organism-based
Outline: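 DNA from PC-3 subcutaneous tumors of orally treated nude mice was run on an electrophoretic gel. Apoptosis was scored as a DNA ladder pattern.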

LNCaP [9] = assay: Cytotoxicity against human LNCAP cells after 72 hrs by CellTitter-Glo luminescent cell viability assay; format: functional, cell-based
DU-145 [10] = assay: Cytotoxicity against human DU145 cells after 72 hrs by CellTitter-Glo luminescent cell viability assay; format: functional, cell-based; settings: DU-145, 72 h
NHDF [11] = assay: Cytotoxicity against human NHDF cells after 72 hrs by CellTitter-Glo luminescent cell viability assay; format: functional, cell-based
LNCaP [12] = assay: Induction of apoptosis in human LNCAP cells assessed as caspase 3/7 activation after 24 hrs Caspase-Glo 3/7 assay; format: functional, cell-based; settings: Homo sapiens, LNCaP, 24 h; read-out: EC50
NHDF [13] = assay: Induction of apoptosis in human NHDF cells assessed as caspase 3/7 activation after 24 hrs Caspase-Glo 3/7 assay; format: functional, cell-based
PC-3 [14] = assay: Antiangiogenic activity in human PC3 cells xenografted in NU/NU mouse assessed as reduction vascularization at 3 mg/kg by immunohistochemistry; format: functional, organism-based; design: dose 3 mg/kg
Outline: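 Vascularization of PC-3 flank tumors from nude mice dosed orally was assessed by immunohistochemistry with rat anti-mouse CD31 monoclonal antibody as endothelial marker. Doses were 0.3, 1 and 3 mg/kg.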

Ki [2] | Ki [3] | Ki [4] | Kb [5] | EC50 (PC-3 [6]) | EC50 (DU-145 [7]) | EC50 (LNCaP [12]) | EC50 (NHDF [13]) | SMILES | IC50 (PC-3 [1]) | EC50 (PC-3 [1]) | Activity (PC-3 [8]) | IC50 (LNCaP [9]) | EC50 (DU-145 [10]) | IC50 (DU-145 [10]) | EC50 (NHDF [11]) | IC50 (NHDF [11]) | Activity (PC-3 [14])
0.00049 µM | 0.00141 µM | 0.00339 µM | – | – | – | – | – | COc1cc2nc(N3CCN(C(=O)C4COc5ccccc5O4)[C@@H]4CCCC[C@@H]43)nc(N)c2cc1OC (single isomer, unassigned) | 1.02 µM | – | – | – | – | – | – | – | –
0.00017 µM | 0.000324 µM | 0.0055 µM | 0.00123 µM | – | – | – | – | COc1cc2nc(N3CCN(C(=O)c4ccco4)[C@H]4CCCC[C@H]43)nc(N)c2cc1OC [CYCLAZOSIN] | – | – | – | – | – | – | – | – | –
– | – | – | – | > 100 µM | > 100 µM | 100 µM | 40.4 µM | COc1cc2nc(N3CCN(C(=O)C4COc5ccccc5O4)CC3)nc(N)c2cc1OC (stereo unspecified) [DOXAZOSIN] | 38.6 µM | > 100 µM | Active | 28.1 µM | > 100 µM | 37.4 µM | 40.4 µM | 43 µM | Active
